Experiments:
[1] = Toxicity in mouse HT22 cells assessed as inhibition of cell viability at 50 uM incubated for 48 hrs by Cell-titer-Blue dye based fluorescence spectrophotometry relative to control; set-up: species or system HT-22; conditions: read-out: Activity
Procedure, shortened: (§1)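 HT-22 cells in DMEM high glucose with 10% FBS, 2000 per well. Serially diluted compound added after 12 h, incubated 48 h. […] Background subtracted, normalized to control wells.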

[2] = Toxicity in mouse HT22 cells assessed as inhibition of cell viability at 10 uM incubated for 48 hrs by Cell-titer-Blue dye based fluorescence spectrophotometry relative to control; set-up: species or system HT-22; conditions: read-out: Activity; procedure, shortened: as §1
Danio rerio [3] = species: Danio rerio; experiment: Anti-seizure activity in Zebrafish larvae assessed as reduction in PTZ-induced increase in total swimming distance in 15 mins at 5 uM pre-incubated for 1 hr prior to PTZ-induced seizure induction relative to control; assay type: functional; set-up: scale not given: the % may be the effect or the level left
[4] = Half life in CD1 mouse at 20 mg/kg, ip measured after 0.083 to 24 hrs by LC-MS/MS analysis; assay type: ADME, organism-based; conditions: in vivo
Procedure, shortened: (§2)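 Male CD-1 mice, 3 per route. Oral and ip at 20 mg/kg by gavage needle; iv at 5 mg/kg by tail vein. Vehicles were 20% DMA:40% PEG300:40% H2O for oral/iv and 5% DMSO:95% Neobee for ip. Blood sampled 0.083–24 h, plasma protein-precipitated with acetonitrile plus internal standard, LC-MS/MS (MRM). Non-compartmental analysis, linear trapezoidal AUC.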

[5] = Cmax in CD1 mouse at 20 mg/kg, ip measured after 0.083 to 24 hrs by LC-MS/MS analysis; assay type: ADME, organism-based; set-up: dose 20 mg/kg, route intraperitoneal; conditions: in vivo; procedure, shortened: as §2
Danio rerio [6] = species: Danio rerio; experiment: Anti-seizure activity in Zebrafish; assay type: functional, organism-based
Procedure, shortened: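 Single 7 dpf zebrafish larvae per well, pretreated 1 h at […] with compound (10 or 5 μM) in E3 buffer from DMSO stock. Then 15 mM PTZ added and movement tracked 15 min in 1-min bins. VPA 5 and 10 mM as positive controls, n=8 per group, one-way ANOVA.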

[7] = Toxicity in Zebrafish; set-up: species or system Danio rerio; conditions: in vivo, read-out: LD50 (the source's name)
[8] = Tmax in CD1 mouse at 20 mg/kg, ip measured after 0.083 to 24 hrs by LC-MS/MS analysis; assay type: ADME, organism-based; conditions: in vivo
[9] = AUClast in CD1 mouse at 20 mg/kg, ip measured after 0.083 to 24 hrs by LC-MS/MS analysis; assay type: ADME, organism-based; set-up: time lower 0.083 hr, dose 20 mg/kg, time upper 24 hr, route intraperitoneal; conditions: in vivo; procedure, shortened: as §2
[10] = Half life in mouse; assay type: ADME, organism-based; conditions: in vivo
Danio rerio [11] = species: Danio rerio; experiment: Anti-seizure activity in Zebrafish larvae assessed as reduction in PTZ-induced increase in total swimming distance in 15 mins at 10 uM pre-incubated for 1 hr prior to PTZ-induced seizure induction relative to control; assay type: functional; set-up: scale not given: the % may be the effect or the level left
Danio rerio [12] = species: Danio rerio; experiment: Increase in ATP concentration in zebrafish at 1 uM incubated for 24 hrs by fluorometric ATP assay relative to control; assay type: functional
Procedure, shortened: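 7 dpf zebrafish larvae, one per well, kept at 28.5°C for 24 h with compound in E3 buffer (DMSO stock). DMSO vehicle in control wells. Twelve fish per condition pooled, flash-frozen, homogenized in ATP buffer and centrifuged. ATP in the supernatant read by fluorescence at ex 535/em 587 nm, normalized to total protein (BCA), and expressed as nmole/mg relative to DMSO control. n = 7–13.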

Mus musculus = experiment: Anti-seizure activity in ip dosed CF1 mouse assessed as attenuation of psychomotor seizures at stimulus intensities of 42 mA at pre-treated at 1 hr before test by 6 Hz limbic seizure test relative to control; assay type: functional
[13] = Drug reactivity with 2-mercaptoethanol measured over 6 hrs; assay type: physicochemical
[14] = Toxicity in CF1 mouse assessed as induction of motor impairment during acute (1 hr) observation period by rotarod assay; conditions: CF1, mouse, in vivo
Procedure, shortened: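 Male CF-1 mice, ip dosing in miglyol 840/DMSO (95%/5%), up to 800 mg/kg. Rotarod at 6 rpm done 1 h after dosing, on the same animals just before 6 Hz testing. Falling three times within one minute scored as impaired; animals also inspected visually.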

O=C1C=C(NCCC2CCCC2)C(=O)c2ccccc21
inhibition at 48 h, 50 µM [1]: 43.8% | inhibition at 48 h, 10 µM [2]: 35.4% | Activity (Danio rerio [3]): 45%

C#CCNC1=CC(=O)c2ccccc2C1=O
half-life [4]: 66 min | Cmax [5]: 1490 ng/mL | EC50 (Danio rerio [6]): 20 µM | LC50 [7]: > 20 µM | Tmax [8]: 15 min | AUC(0-t) [9]: 978 ng·h/mL | half-life [10]: 66 min | Activity (Danio rerio [3]): 7.4% | Activity (Danio rerio [11]): 5.4%

CC(C)=CCNC1=CC(=O)c2ccccc2C1=O
inhibition at 48 h, 50 µM [1]: 38.3% | inhibition at 48 h, 10 µM [2]: 15% | Activity (Danio rerio [3]): -4.4%

O=C1C=C(NCCC2CCCCC2)C(=O)c2ccccc21
inhibition at 48 h, 50 µM [1]: 2.09% | inhibition at 48 h, 10 µM [2]: 0.07%

CC(C)(C)CNC1=CC(=O)c2ccccc2C1=O
inhibition at 48 h, 50 µM [1]: 22.4% | inhibition at 48 h, 10 µM [2]: 10.8%

CCN(C)CCNC1=CC(=O)c2ccccc2C1=O
inhibition at 48 h, 50 µM [1]: 101% | inhibition at 48 h, 10 µM [2]: 86.2%

CN(CCCNC1=CC(=O)c2ccccc2C1=O)c1ccccc1
inhibition at 48 h, 50 µM [1]: 10.2% | inhibition at 48 h, 10 µM [2]: 11.5% | Activity (Danio rerio [3]): 7.3%

O=C1C=C(NCC2CC2)C(=O)c2ccccc21
inhibition at 48 h, 50 µM [1]: 54.1% | inhibition at 48 h, 10 µM [2]: 16.8% | Activity (Danio rerio [3]): -10.1% | Activity (Danio rerio [11]): -10.1%

CCC(C)CNC1=CC(=O)c2ccccc2C1=O (stereo not drawn)
inhibition at 48 h, 50 µM [1]: 41.2% | inhibition at 48 h, 10 µM [2]: 14.8% | Activity (Danio rerio [3]): 23%

CC(C)(O)CCNC1=CC(=O)c2ccccc2C1=O
inhibition at 48 h, 50 µM [1]: 59.7% | inhibition at 48 h, 10 µM [2]: 25.5% | Activity (Danio rerio [3]): 9.5% | Activity (Danio rerio [11]): -5.6%

CC(C)CC(C)NC1=CC(=O)c2ccccc2C1=O (stereo not drawn)
inhibition at 48 h, 50 µM [1]: 15% | inhibition at 48 h, 10 µM [2]: 2.09%

O=C1C=C(NCCC2CCC2)C(=O)c2ccccc21
inhibition at 48 h, 50 µM [1]: 36.3% | Activity (Danio rerio [12]): 21.4% | inhibition at 48 h, 10 µM [2]: 27.2%

CCC(O)CNC1=CC(=O)c2ccccc2C1=O (stereo not drawn)
inhibition at 48 h, 50 µM [1]: 69% | inhibition at 48 h, 10 µM [2]: 38.6%

CN(C)CCCNC1=CC(=O)c2ccccc2C1=O
inhibition at 48 h, 50 µM [1]: 96.7% | inhibition at 48 h, 10 µM [2]: 74.5% | Activity (Danio rerio [11]): -2.9%

CCN(CC)CCNC1=CC(=O)c2ccccc2C1=O
inhibition at 48 h, 50 µM [1]: 100% | inhibition at 48 h, 10 µM [2]: 83.8% | Activity (Danio rerio [3]): -7.2% | Activity (Danio rerio [11]): 27%

CCCC(CCC)C(=O)O [VALPROIC ACID]
ED50 (Mus musculus): 289 mg/kg

CC1=CC(=O)c2ccccc2C1=O [MENADIONE]
EC50 (Danio rerio [6]): 3 µM | LC50 [7]: 6 µM | Drug metabolism [13]: Metabolite_Detected | half-life [10]: 27 min

NC(=O)OCC(COC(N)=O)c1ccccc1 [FELBAMATE]
ED50 (Mus musculus): 97.5 mg/kg | TD50 at 1 h [14]: 452 mg/kg

CC(C)(C)CCCNC1=CC(=O)c2ccccc2C1=O
inhibition at 48 h, 50 µM [1]: 6.75% | inhibition at 48 h, 10 µM [2]: 3.81% | Activity (Danio rerio [3]): -3%

CC[C@@H](C(N)=O)N1CCCC1=O
TD50 at 1 h [14]: > 500 mg/kg

C=C(C)[C@@H]1CCC(C)=C[C@H]1c1c(O)cc(CCCCC)cc1O [CANNABIDIOL]
ED50 (Mus musculus): 174 mg/kg

CC1=C(NCCC(C)C)C(=O)c2ccccc2C1=O
inhibition at 48 h, 50 µM [1]: 21.4% | inhibition at 48 h, 10 µM [2]: 11.2%

CC(C)CCCNC1=CC(=O)c2ccccc2C1=O
inhibition at 48 h, 50 µM [1]: 21.3% | inhibition at 48 h, 10 µM [2]: 28.8%

CN(C)CCNC1=CC(=O)c2ccccc2C1=O
inhibition at 48 h, 50 µM [1]: 99.8% | inhibition at 48 h, 10 µM [2]: 82.6%

CC(O)CCNC1=CC(=O)c2ccccc2C1=O (stereo not drawn)
inhibition at 48 h, 50 µM [1]: 64.2% | inhibition at 48 h, 10 µM [2]: 19.4% | Activity (Danio rerio [3]): 0.78%

O=C1C=C(NCC2CCC2)C(=O)c2ccccc21
inhibition at 48 h, 50 µM [1]: 62.3% | inhibition at 48 h, 10 µM [2]: 33.7%

O=C1C=C(NCCC2CC2)C(=O)c2ccccc21
inhibition at 48 h, 50 µM [1]: 56.4% | inhibition at 48 h, 10 µM [2]: 34.7%

CC1=C(NCCC(C)(C)C)C(=O)c2ccccc2C1=O
inhibition at 48 h, 50 µM [1]: 17.5% | inhibition at 48 h, 10 µM [2]: 10.2% | Activity (Danio rerio [3]): 3.3%

CC(C)(C)CCNC1=CC(=O)c2ccccc2C1=O
inhibition at 48 h, 50 µM [1]: 17% | inhibition at 48 h, 10 µM [2]: 11.9%

CC(CO)CCNC1=CC(=O)c2ccccc2C1=O (stereo not drawn)
inhibition at 48 h, 50 µM [1]: 76.7% | inhibition at 48 h, 10 µM [2]: 25.7% | Activity (Danio rerio [3]): -2.4% | Activity (Danio rerio [11]): 8.2%
